Data: ChEMBL document CHEMBL1811825, “Synthesis and antiviral evaluation of 9-(S)-[3-alkoxy-2-(phosphonomethoxy)propyl]nucleoside alkoxyalkyl esters: inhibitors of hepatitis C virus and HIV-1 replication” (Bioorg Med Chem, 2011)

How the values were obtained:
Hepatitis C virus [1] = experiment: Antiviral activity against Hepatitis C virus genotype 1b infected in human Huh-7.5.1 cells after 48 to 72 hrs by luciferase reporter assay; format: functional, organism-based, Hepacivirus hominis
Hepatitis C virus [2] = experiment: Antiviral activity against HCV JFH-1 infected in human Huh-7.5.1 cells after 48 to 72 hrs by luciferase reporter assay; format: functional, organism-based, Hepacivirus hominis; conditions: JFH-1, Huh-7.5.1
[3] = Cytotoxicity against human Huh7.5.1 cells by fluorescent cell viability assay; format: cell-based, Huh-7
[4] = Selectivity index, ratio of CC50 for human Huh7.5.1 cells to EC50 for HCV genotype1b in human Huh-7.5.1 cells; format: functional, Huh-7
[5] = tested on: Human immunodeficiency virus 1; experiment: Antiviral activity against HIV-1 LAI infected in human MT2 cells assessed as p24 antigen production after 4 days by ELISA; format: functional, organism-based; conditions: Human immunodeficiency virus 1, LAI, MT2, 96 h
Method in brief: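 MT-2 cells in RPMI 1640 with 10% FBS, 10 mM HEPES, penicillin/streptomycin, inoculated with HIV-1 LAI at MOI 0.001 TCID50/cell; threefold serial drug dilutions, three wells each.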

MT2 = experiment: Cytotoxicity against human MT2 cells after 72 hrs by propidium iodide staining-based flow cytometry; format: cell-based; conditions: mt2, 72 h
[6] = Selectivity index, ratio of CC50 for human Huh7.5.1 cells to EC50 for HCV JFH-1 in human Huh-7.5.1 cells; format: functional, Huh-7
Human alphaherpesvirus 1 = experiment: Antiviral activity against Human herpesvirus 1 infected in human HFF cells after 3 days by Plaque reduction assay; format: functional, organism-based; conditions: Human alphaherpesvirus 1, HFF, 72 h
Human betaherpesvirus 5 = experiment: Antiviral activity against Human cytomegalovirus infected in human HFF cells after 8 days by Plaque reduction assay; format: functional, organism-based; conditions: Human betaherpesvirus 5, HFF, 192 h
Vaccinia virus = experiment: Antiviral activity against Vaccinia virus infected in human HFF cells after 3 days by Plaque reduction assay; format: functional, organism-based; conditions: Orthopoxvirus vaccinia, 72 h
Cowpox virus = experiment: Antiviral activity against Cowpox virus infected in human HFF cells after 3 days by Plaque reduction assay; format: functional, organism-based; conditions: 72 h
[7] = Selectivity index, ratio of CC50 for human MT2 cells to EC50 for HIV-1 LAI infected in human MT2 cells; format: toxicity, cell-based; conditions: read-out: Ratio CC50/EC50

Row | SMILES | EC50 (Hepatitis C virus [1]) [µM] | EC50 (Hepatitis C virus [2]) [µM] | CC50 ([3]; Huh7.5.1 cells) [µM] | Ratio CC50/EC50 [4] | EC50 [5] [nM] | CC50 (MT2) [µM] | Ratio CC50/EC50 [6] | CC50 ([3]; huh-7) [µM] | EC50 (Human alphaherpesvirus 1) [µM] | EC50 (Human betaherpesvirus 5) [µM] | EC50 (Vaccinia virus) [µM] | EC50 (Cowpox virus) [µM] | selectivity ratio [7]
1 | CCCCCCCCCCCCCCCCOCCCOP(=O)([O-])COC(COCC)Cn1cnc2c(=O)[nH]c(N)nc21.[Na+] (racemic) | 25.5 | 13.2 | > 150 | >5.88 | > 10000 | 14.9 | >11.4 |  |  |  |  |  | 
2 | CCCCCCCCCCCCCCCCOCCCOP(=O)(O)CO[C@H](COC)Cn1cnc2c(=O)[nH]c(N)nc21 | 22 | 24.8 | > 150 |  | 2030 | 29.3 |  |  |  |  |  |  | 
3 | CCCCCCCCCCCCCCCCOCCCOP(=O)(O)COC(COC(C)C)Cn1cnc2c(N)ncnc21 (racemic) | 51.2 | 98.8 |  |  | > 10000 | 30.3 |  | 100 |  |  |  |  | 
4 | CCCCCCCCCCCCCCCCCCOCCOP(=O)(O)CO[C@@H](COC)Cn1cnc2c(N)ncnc21 | 4.65 | 5.33 | > 150 |  | 4800 |  |  |  |  |  |  |  | 
5 | CCCCCCCCCCCCCCCCCCOCCOP(=O)(O)CO[C@H](COC)Cn1cnc2c(N)nc(N)nc21 | 20.1 | 21.4 |  |  | 230 | 18 |  | 99 |  |  |  |  | 
6 | CCCCCCCCCCCCCCCCCCOCCOP(=O)(O)CO[C@H](COC)Cn1cnc2c(N)ncnc21 | 1.43 | 2.38 | > 150 |  | 30 |  |  |  | 45.7 | 1.55 | 18.3 | > 20 | 
7 | CCCCCCCCCCCCCCCCOCCCOP(=O)([O-])COC(COCC)Cn1cnc2c(N)nc(N)nc21.[Na+] (racemic) | 18.2 | 19.5 | > 150 | >8.2 | > 10000 | 30.7 | >7.69 |  |  |  |  |  | 
8 | CCCCCCCCCCCCCCCCOCCCOP(=O)(O)CO[C@H](COC)Cn1cnc2c(OC)ncnc21 | 8.9 | 12.5 | > 150 |  | > 10000 | 22 |  |  |  |  |  |  | 
9 | CCCCCCCCCCCCCCCCOCCCOP(=O)(O)CO[C@H](COC)Cn1cnc2c(N)nc(N)nc21 | 21.3 | 23.6 |  |  | 4600 | 22.7 |  | 91.5 |  |  |  |  | 
10 | CCCCCCCCCCCCCCCCCCOCCOP(=O)([O-])CO[C@@H](COC)Cn1cnc2c(=O)[nH]c(N)nc21.[Na+] | 12.6 | 12.4 | > 150 | >11.9 | < 0.01 | 44 | >12.1 |  |  |  |  |  | > 4.4e+06
11 | CCCCCCCCCCCCCCCCCCOCCOP(=O)(O)CO[C@H](CO)Cn1cnc2c(N)ncnc21 | 1.55 | 1.65 |  |  | 0.1 | 0.033 |  | 35.6 | < 0.0001 |  |  |  | 
12 | CCCCCCCCCCCCCCCCCCOCCOP(=O)([O-])CO[C@H](COC)Cn1cnc2c(=O)[nH]c(N)nc21.[Na+] | 8.26 | 10.7 | > 150 | >18.2 | 200 | 25 | >14 |  |  |  |  |  | 125
13 | CCCCCCCCCCCCCCCCOCCCOP(=O)(O)CO[C@H](COC)Cn1cnc2c(N)ncnc21 | 2.36 | 4.64 | > 150 |  | 200 | 32 |  |  |  |  |  |  | 
14 | CCCCCCCCCCCCCCCCCCOCCOP(=O)(O)CO[C@H](COC)Cn1ccc(N)nc1=O | > 150 | > 150 | > 150 |  | 12700 | 60.7 |  |  |  |  |  |  | 4.8
15 | CCCCCCCCCCCCCCCCOCCCOP(=O)(O)CO[C@H](COC)Cn1cnc2c(OC)nc(N)nc21 | 18.1 | 17.4 | > 150 |  | > 10000 | 34.3 |  |  |  |  |  |  | 
16 | CCCCCCCCCCCCCCCCOCCCOP(=O)(O)COC(COCC)Cn1cnc2c(N)ncnc21 (racemic) | 7.59 | 8.87 |  |  | > 10000 | 23.6 |  | 99 |  |  |  |  | 
17 | CCCCCCCCCCCCCCCCCCOCCOP(=O)(O)CO[C@@H](COC)Cn1cnc2c(N)nc(N)nc21 | 25.6 | 25.8 | > 150 |  | 40 | 19.7 |  |  |  |  |  |  | 
